Assay results published in ChEMBL document CHEMBL4251599, “Synthesis and biological evaluation of coumarin derivatives containing imidazole skeleton as potential antibacterial agents” (Eur J Med Chem, 2018).
In brackets after ≈: the same amount, converted by molar mass.

How the values were obtained:
[1] = test system: Flavobacterium columnare; assay: Bactericidal activity against Flavobacterium columnare FC-G1 incubated for 24 hrs followed by re-plating on nutrient agar and measured after overnight incubation by two fold serial dilution method; format: functional; conditions: FC-G1, 24 h
Method in brief: (§1)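 After the MIC read, 100 µl from every tube without visible growth was spread on nutrient agar lacking compound. Plates were incubated overnight at 28 ± 1 °C. MBC was taken as the lowest concentration killing >99.9% of the initial population, seen as no growth on agar.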

[2] = test system: Flavobacterium columnare; assay: Antibacterial activity against Flavobacterium columnare FC-G1 after 24 hrs by two fold serial dilution method; format: functional; conditions: FC-G1, 24 h
Method in brief: (§2)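 Broth two-fold serial dilution per CLSI, in nutrient broth. Inoculum from 24 h cultures at 28 ± 1 °C, adjusted in saline to 1×10^7-2×10^7 cfu/mL, then diluted to 1×10^5-2×10^5 cfu/mL. Test range 256 down to 0.50 µM and lower. Tubes held 24 h at 28 ± 1 °C. MIC read visually. Enrofloxacin and norfloxacin served as standards.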

[3] = test system: Streptococcus agalactiae; assay: Antibacterial activity against Streptococcus agalactiae WB1445 after 24 hrs by two fold serial dilution method; format: functional; conditions: WB1445, 24 h; method in brief: as §2
[4] = molecular target: T1, Enoyl-(Acyl-carrier-protein) reductase II (Streptococcus agalactiae serotype V (strain ATCC BAA-611 / 2603 V/R), UniProt Q8E1K8); assay: Inhibition of Streptococcus agalactiae WB1445 FabK in presence of t-O-NAC and NADH up to 1 min by spectrophotometric analysis
T1 sequence (Q8E1K8 whole entry): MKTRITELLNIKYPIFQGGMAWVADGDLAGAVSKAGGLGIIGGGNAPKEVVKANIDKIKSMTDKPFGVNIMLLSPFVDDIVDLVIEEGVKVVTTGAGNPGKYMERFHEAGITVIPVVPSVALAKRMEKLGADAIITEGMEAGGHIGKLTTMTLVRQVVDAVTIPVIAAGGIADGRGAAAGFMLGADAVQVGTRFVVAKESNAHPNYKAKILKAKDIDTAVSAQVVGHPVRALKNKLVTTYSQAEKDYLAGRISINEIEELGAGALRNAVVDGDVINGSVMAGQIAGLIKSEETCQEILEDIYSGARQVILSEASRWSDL
Method in brief: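 Recombinant His-tagged FabK (20 µL of 150 µg/mL stock) was assayed in 100 µL of 0.1 M ADA-DTT, pH 6.5, against compounds at 128-1 µM, with 10 µL of 4 mM t-O-NAC. Addition of 20 µL of 2 mM NADH started the reaction. Absorbance at 340 nm was read for 1 min. IC50 was estimated from dose-response curves.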

[5] = Inhibition of Escherichia coli ATCC 35150 FabI in presence of t-O-NAC and NADH up to 1 min by spectrophotometric analysis
Method in brief: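 Recombinant His-tagged FabI, expressed in E. coli BL21(DE3) and purified on Ni-NTA, was used at 20 µL of 100 µg/mL stock in 0.1 M PBS-DTT. Compounds were tested at 128-1 µM with 10 µL of 4 mM t-O-NAC, and 20 µL of 2 mM NADH started the reaction. NADH oxidation was followed at 340 nm for 1 min. IC50 came from dose-response plots.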

[6] = test system: Streptococcus agalactiae; assay: Bactericidal activity against Streptococcus agalactiae WB1445 incubated for 24 hrs followed by re-plating on nutrient agar and measured after overnight incubation by two fold serial dilution method; format: functional; conditions: WB1445, 24 h; method in brief: as §1
[7] = test system: Escherichia coli; assay: Bactericidal activity against Escherichia coli ATCC 35150 incubated for 24 hrs followed by re-plating on nutrient agar and measured after overnight incubation by two fold serial dilution method; format: functional; conditions: ATCC 35150, 24 h; method in brief: as §1
[8] = test system: Staphylococcus aureus; assay: Bactericidal activity against Staphylococcus aureus ATCC 29213 incubated for 24 hrs followed by re-plating on nutrient agar and measured after overnight incubation by two fold serial dilution method; format: functional; conditions: ATCC 29213, 24 h; method in brief: as §1
[9] = test system: Staphylococcus aureus; assay: Antibacterial activity against Staphylococcus aureus ATCC 29213 after 24 hrs by two fold serial dilution method; format: functional; conditions: ATCC 29213, 24 h; method in brief: as §2
[10] = test system: Escherichia coli; assay: Antibacterial activity against Escherichia coli ATCC 35150 after 24 hrs by two fold serial dilution method; format: functional; conditions: ATCC 35150, 24 h; method in brief: as §2

SMILES | MBC [1] [µM] | MIC [2] [µM] | MIC [3] [µM] | IC50 [4] [µM] | IC50 [5] [µM] | MBC [6] [µM] | MBC [7] [µM] | MBC [8] [µM] | MIC [9] [µM] | MIC [10] [µM]
O=c1ccc2ccc(OCCCCCCCCn3cncn3)cc2o1 | 128 (≈ 43.7 µg/mL) | 64 (≈ 21.9 µg/mL) | 32 (≈ 10.9 µg/mL) | 7.68 | 79.5 | 64 (≈ 21.9 µg/mL) |  |  |  | 
Cc1cn(CCCCCCCCOc2ccc3ccc(=O)oc3c2)cn1 | 8 (≈ 2.84 µg/mL) | 4 (≈ 1.42 µg/mL) | 4 (≈ 1.42 µg/mL) | 1.75 | 117 | 16 (≈ 5.67 µg/mL) | > 256 | 64 (≈ 22.7 µg/mL) | 8 (≈ 2.84 µg/mL) | > 256
Cc1nccn1CCCCCCCCCCOc1ccc2ccc(=O)oc2c1 | 16 (≈ 6.12 µg/mL) | 8 (≈ 3.06 µg/mL) | 8 (≈ 3.06 µg/mL) | 4.21 | 108 | 16 (≈ 6.12 µg/mL) | > 256 | 128 (≈ 49 µg/mL) | 64 (≈ 24.5 µg/mL) | > 256
Cc1nccn1CCCCCCOc1ccc2ccc(=O)oc2c1 | 32 (≈ 10.4 µg/mL) | 16 (≈ 5.22 µg/mL) | 128 (≈ 41.8 µg/mL) | 3.44 | 1.2 | 256 (≈ 83.6 µg/mL) | 64 (≈ 20.9 µg/mL) | 256 (≈ 83.6 µg/mL) | 64 (≈ 20.9 µg/mL) | 8 (≈ 2.61 µg/mL)
O=c1ccc2ccc(OCCCCCCCCCCn3ccnc3)cc2o1 | 16 (≈ 5.9 µg/mL) | 16 (≈ 5.9 µg/mL) | 8 (≈ 2.95 µg/mL) | 5.03 | > 256 | 16 (≈ 5.9 µg/mL) | > 256 | 128 (≈ 47.2 µg/mL) | 64 (≈ 23.6 µg/mL) | > 256
Cc1cn(CCCCCCCCCCOc2ccc3ccc(=O)oc3c2)cn1 | 16 (≈ 6.12 µg/mL) | 16 (≈ 6.12 µg/mL) | 8 (≈ 3.06 µg/mL) | 4.37 | 115 | 16 (≈ 6.12 µg/mL) | > 256 | 128 (≈ 49 µg/mL) | 32 (≈ 12.2 µg/mL) | > 256
Cc1nccn1CCCCCCCCOc1ccc2ccc(=O)oc2c1 | 8 (≈ 2.84 µg/mL) | 2 (≈ 0.709 µg/mL) | 4 (≈ 1.42 µg/mL) | 1.13 | 112 | 16 (≈ 5.67 µg/mL) | > 256 | 128 (≈ 45.4 µg/mL) | 16 (≈ 5.67 µg/mL) | > 256
O=c1ccc2ccc(OCCCCCCCCn3ccnc3)cc2o1 | 8 (≈ 2.72 µg/mL) | 4 (≈ 1.36 µg/mL) | 8 (≈ 2.72 µg/mL) | 2.74 | 158 | 16 (≈ 5.45 µg/mL) | > 256 | 128 (≈ 43.6 µg/mL) | 16 (≈ 5.45 µg/mL) | > 256
Cc1nccn1CCCCOc1ccc2ccc(=O)oc2c1 | > 256 | > 256 | > 256 | > 256 | 4.46 | > 256 | 256 (≈ 76.4 µg/mL) | 256 (≈ 76.4 µg/mL) | 256 (≈ 76.4 µg/mL) | 64 (≈ 19.1 µg/mL)
Cc1cn(CCCCCCOc2ccc3ccc(=O)oc3c2)cn1 | 128 (≈ 41.8 µg/mL) | 32 (≈ 10.4 µg/mL) | 128 (≈ 41.8 µg/mL) | 3.59 | 1.35 | 256 (≈ 83.6 µg/mL) | 64 (≈ 20.9 µg/mL) | 128 (≈ 41.8 µg/mL) | 32 (≈ 10.4 µg/mL) | 16 (≈ 5.22 µg/mL)
